Data: ChEMBL document CHEMBL1146920, “3-[5-(4,5-dihydro-1H-imidazol-2-yl)-furan-2-yl]phenylamine (Amifuraline), a promising reversible and selective peripheral MAO-A inhibitor” (J Med Chem, 2006)

Tests used:
Monoamine oxidase = target: T1, Monoamine oxidase (Rattus norvegicus, UniProt P19643+P21396); experiment: Binding affinity to I2-IBS, imidazoline binding site of MAO; assay type: functional
T1 sequence (P19643 whole entry): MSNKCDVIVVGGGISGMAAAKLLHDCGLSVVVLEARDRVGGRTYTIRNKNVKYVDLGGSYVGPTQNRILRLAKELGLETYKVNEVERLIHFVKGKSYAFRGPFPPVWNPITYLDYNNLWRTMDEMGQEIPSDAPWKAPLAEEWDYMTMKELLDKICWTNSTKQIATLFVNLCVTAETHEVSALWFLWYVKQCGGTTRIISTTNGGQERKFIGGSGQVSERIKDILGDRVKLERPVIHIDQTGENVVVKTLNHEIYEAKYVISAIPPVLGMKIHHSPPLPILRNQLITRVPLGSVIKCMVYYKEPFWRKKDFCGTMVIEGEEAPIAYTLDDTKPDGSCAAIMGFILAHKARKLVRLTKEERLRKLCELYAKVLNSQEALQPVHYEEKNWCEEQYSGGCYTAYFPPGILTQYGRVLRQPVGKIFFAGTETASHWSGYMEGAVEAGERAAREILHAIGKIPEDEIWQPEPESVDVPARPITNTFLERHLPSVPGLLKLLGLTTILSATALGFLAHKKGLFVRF
T1 sequence (P21396 whole entry): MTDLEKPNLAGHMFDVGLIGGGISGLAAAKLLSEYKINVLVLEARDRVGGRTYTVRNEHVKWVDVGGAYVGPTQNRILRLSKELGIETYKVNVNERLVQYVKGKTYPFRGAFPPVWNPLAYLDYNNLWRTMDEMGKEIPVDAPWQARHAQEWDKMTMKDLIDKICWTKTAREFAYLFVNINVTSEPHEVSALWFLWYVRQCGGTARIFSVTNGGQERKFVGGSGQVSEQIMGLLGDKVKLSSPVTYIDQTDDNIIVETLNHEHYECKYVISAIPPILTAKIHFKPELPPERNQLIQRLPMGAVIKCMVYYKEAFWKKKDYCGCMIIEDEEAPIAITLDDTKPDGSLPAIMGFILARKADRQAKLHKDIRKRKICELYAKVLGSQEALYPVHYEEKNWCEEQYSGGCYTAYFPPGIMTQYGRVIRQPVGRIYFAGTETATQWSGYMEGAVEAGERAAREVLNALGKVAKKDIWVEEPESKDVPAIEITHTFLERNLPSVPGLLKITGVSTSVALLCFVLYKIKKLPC

[1] = target: T2, Amine oxidase [flavin-containing] A (Rattus norvegicus, UniProt P21396); experiment: Inhibition of MAO-A in rat liver assessed as decrease in [14C]5-HT oxidation at 10 uM after 20 mins relative to control; assay type: functional; conditions: read-out: Activity
T2 sequence (P21396 whole entry): T1 sequence (P21396 whole entry)
Outline: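 Rat liver homogenate (0.5 mg/mL) in 50 mM phosphate, pH 7.4, incubated 20 min at 37 °C with 10 µM compound or vehicle. MAO-A activity read with 200 µM [14C]serotonin, before and after washing (40 000 g centrifugation, buffer wash, resuspension). Expressed as percent of unwashed vehicle-treated homogenate; duplicate experiments.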

[2] = target: T3, Amine oxidase [flavin-containing] B (Rattus norvegicus, UniProt P19643); experiment: Decrease in MAO-B activity in Sprague-Dawley rat brain at 50 mg/kg, ip; assay type: functional, organism-based; set-up: dose 50 mg/kg, route intraperitoneal; conditions: in vivo
T3 sequence (P19643 whole entry): T1 sequence (P19643 whole entry)
Outline: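 Male Sprague Dawley rats (~250 g), four per group, got three ip doses of 50 mg/kg (10 mg/mL in saline or DMSO/saline), 20 h, 4 h 30 min and 1 h 30 min before sacrifice. Brain was stored at -80 °C and homogenized in 50 mM phosphate, pH 7.5. Homogenate was incubated 20 min at 37 °C with 20 µM [14C]PEA plus 0.1 µM clorgyline. Extracted product was scintillation-counted and compared with vehicle.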

[3] = target: T2, Amine oxidase [flavin-containing] A; experiment: Inhibition of MAO-A in rat liver assessed as inhibition of [14C]5-HT oxidation; assay type: functional
Outline: (§1)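 Rat liver homogenized in 50 mM sodium phosphate, pH 7.5, with protease inhibitors, then filtered. 10-20 µg crude protein incubated 20 min at 37 °C with the test compound across increasing concentrations. MAO-A substrate: 200 µM [14C]5-HT. MAO-B substrate: 20 µM [14C]PEA plus 0.1 µM clorgyline. Stopped with 4 N HCl; product extracted into ethyl acetate/toluene and counted by scintillation. IC50 taken from sigmoid curves; three experiments.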

[4] = target: T3, Amine oxidase [flavin-containing] B; experiment: Inhibition of MAO-B in rat liver assessed as inhibition of [14C]PEA oxidation in presence of 0.1 uM clorgyline; assay type: functional; outline: as §1
[5] = target: T2, Amine oxidase [flavin-containing] A; experiment: Residual activity at MAO-A in Sprague-Dawley rat liver at 50 mg/kg, ip; assay type: functional, organism-based; set-up: dose 50 mg/kg, route intraperitoneal; conditions: read-out: Activity
Outline: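 Male Sprague Dawley rats (about 250 g) received three i.p. injections of 50 mg/kg (10 mg/mL in DMSO/saline or saline) or vehicle, given 20 h, 4 h 30 min and 1 h 30 min before sacrifice. Four rats per group; three per vehicle control. Frozen liver homogenate assayed for MAO-A with 200 µM [14C]5-HT. Expressed relative to vehicle-treated animals.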

| Log Ki (Monoamine oxidase) | inhibition at 10 µM [1] [%] | IC50 [3] [nM] | Compound | also measured |
| --- | --- | --- | --- | --- |
| -7.95 |  |  | C1=C(C2=NCCN2)CCc2ccccc21 |  |
|  | 79 | 1200 | OCc1ccc(-c2ccc(C3=NCCN3)o2)cc1 |  |
| -7.68 |  |  | c1ccc(-c2ccc(C3=NCCN3)o2)cc1 [FURALINE] |  |
| -8.72 |  |  | C(=C\c1ccccc1)/C1=NCCN1 [TRACIZOLINE] |  |

Further lines, the compound ahead of its results:

| Compound | Log Ki (Monoamine oxidase) | inhibition at 10 µM [1] [%] | IC50 [3] [nM] | also measured |
| --- | --- | --- | --- | --- |
| c1ccc(-c2ccc(C3=NCCN3)cn2)cc1 |  | 53 | 1800 | Activity [2]: Active |
| c1ccc([C@H]2O[C@@H]2C2=NCCN2)cc1 (relative stereo) | -7.55 |  |  |  |
| Nc1cccc(-c2ccc(C3=NCCN3)o2)c1 [AMIFURALINE] |  | 85 | 600 | IC50 [4]: 19100 nM; activity at 50 mg/kg [5]: 36% |
